# Data published in PubChem BioAssay AID651775 (Broad Institute, 2012).
# Tested on: SK-MEL-5 TRPM1 promoter luciferase, 24 h
# Assay: activators of MITF-driven TRPM1 promoter, dose response, cell-based, SK-MEL-5, luciferase, dry powder (AID 651775)
# In short: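 Material: SK-MEL-5 TRPM1-promoter luciferase reporter line; amount: 2000 cells per well; technique: SteadyGlo luciferase luminescence after 5 min room-temperature incubation; buffer or medium: phenol red-free DMEM plus 10% heat-inactivated FBS; schedule: 24 h compound exposure at 37 °C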
row,Compound,AC40 [nM]
1,Cc1cc2ncc(-c3ccc(Cl)cc3)c(N)n2n1,1770
2,CC(=O)Nc1nnc(COc2ccc(Cl)cc2)s1,589
3,CCN(CC)c1ccc(Nc2nc(-c3cccnc3)cs2)cc1,515
4,O=C(Oc1ccc2ccccc2c1Cl)N1CCCCCC1,113
5,COc1ccc(NC(=O)c2ccc3[nH]c(C)c(C)c3c2)cc1,1930
6,COc1ccc(C(=O)NCCn2ccc3ccccc32)cc1,531
7,C/C(=N\OCc1ccc(C#N)cc1)c1ccc(S(=O)(=O)N(C)C)cc1,7800
8,c1ccc2c(Nc3nnc(-c4ccncc4)s3)cccc2c1,1130
9,O=C(NCCc1cccs1)c1ccc(Cl)c(Cl)c1,615
10,CC(C)(C)C(=O)N1CCN(c2nc3ccccc3s2)CC1,912
11,c1ccc(CSc2ccc(-c3ccc4c(c3)OCO4)nn2)cc1,974
12,Cc1ccc(C(=O)Nc2cccc(O)c2)cc1S(=O)(=O)N1CCCCCC1,1010
13,CCCN(CCC)c1ncnc2c1cnn2-c1ccc(OC)cc1,39
14,Cc1nn2c(-c3ccccc3)ccnc2c1-c1ccccc1,824
15,COc1cccc(NC(=O)C(=O)NCCC2CCCCN2S(=O)(=O)c2cccs2)c1 (stereo not drawn),2070
16,COc1cc(/C=N/O)ccc1OCc1ccccc1Cl,180
17,C=CCNc1nc(-c2ccc(Cl)cc2)cs1,219
18,CSc1nc2ccc(NC(=O)c3cccs3)cc2s1,465
19,c1ccc(-c2ccc(-c3cnc4n3CCCCC4)cc2)cc1,2290
20,Fc1ccccc1COc1ccc(C(=S)N2CCCC2)cc1,1320
21,O=C(Nc1cccc(F)c1)NC1CCCCCCC1,984
22,COC(=O)C(C)N1C(=O)S/C(=C/c2cc(C)n(C(C)C)c2C)C1=O (stereo not drawn),541
23,Cc1ccc(NC(=O)c2ccc3ccccc3n2)cc1S(=O)(=O)N(C)C,462
